Reference: ChEMBL document CHEMBL4706641, “Novel Carboline Fungal Histone Deacetylase (HDAC) Inhibitors for Combinational Treatment of Azole-Resistant Candidiasis” (J Med Chem, 2021)
In brackets after ≈: the same amount, converted by molar mass. Activity calls are given as the source filed them. No cut-off for these calls is given here.

Columns and labels:
[1] = test system: Nakaseomyces glabratus; experiment: Synergistic antifungal activity against Candida glabrata assessed as potentiation of VRC antifungal activity by measuring VRC incubated for 48 hrs in presence of fluconazole by checkerboard microdilution assay; format: functional, organism-based
[2] = test system: Nakaseomyces glabratus; experiment: Synergistic antifungal activity against Candida glabrata assessed as potentiation of ITC antifungal activity by measuring ITC incubated for 48 hrs in presence of fluconazole by checkerboard microdilution assay; format: functional, organism-based
[3] = test system: Candida albicans; experiment: Induction of morphological changes in Candida albicans assessed as reduction in morphological conversion from yeast to hypha forms at 32 ug/ml incubated for 3 hrs by inverse fluorescence microscopy; format: functional, organism-based; settings: dose 32.0 µg/ml
How it was run: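 Exponential-phase C. albicans were suspended in Spider medium ([…], 2% NaHCO₃, […]) at 2 × 10⁶ cells/mL. Drugs were added alone or combined, with DMSO as control. After 3 h at 37 °C, cells were imaged by inverted fluorescence microscopy. Three independent experiments were run.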

[4] = test system: Pichia kudriavzevii; experiment: Antifungal activity against Candida krusei 10153 incubated for 48 hrs by microdilution assay; format: functional
How it was run: (§1)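 Checkerboard broth microdilution per CLSI M27-A3 (modified), clinical Candida isolates. Exponential cells in RPMI 1640 (MOPS-buffered) at 10³ cells/mL; fluconazole 0.25–64 μg/mL crossed with test compound 2–64 μg/mL (final). 48 h at 35 °C; OD630 read with background subtracted. MIC80 = 80% growth inhibition; FICI ≤0.5 synergy, >4 antagonism.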

[5] = Toxicity in human L02 cells; format: cell-based
[6] = target: Histone deacetylase 1 (Homo sapiens, UniProt Q13547); experiment: Inhibition of human HDAC1 pre-incubated for 5 mins before substrate addition and measured after 30 mins by fluorescence based assay
[7] = test system: Candida albicans; experiment: Antifungal activity against Candida albicans 4108 incubated for 48 hrs by microdilution assay; format: functional; how it was run: as §1
[8] = test system: [Candida] auris; experiment: Synergistic antifungal activity against Candida auris assessed as potentiation of VRC antifungal activity by measuring VRC incubated for 48 hrs in presence of fluconazole by checkerboard microdilution assay; format: functional, organism-based; settings: Candidozyma auris
[9] = test system: Candida albicans; experiment: Down regulation of ERG11 mRNA expression in Candida albicans 0304103 at 32 ug/ml incubated for 24 hrs in presence of 32 ug/ml fluconazole by RT-PCR analysis; format: functional; settings: dose 32.0 µg/ml
How it was run: (§2)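 C. albicans 0304103 (initial 1 × 10⁶ cells/mL) treated with DMSO, fluconazole 32 μg/mL, compound 32 μg/mL, or both in YEPD medium, 35 °C for 24 h. Total RNA extracted, reverse transcribed, real-time PCR for 40 cycles; fold change by 2^−ΔΔCt with ACT1 as internal control.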

[10] = test system: Candida albicans; experiment: Synergistic antifungal activity against Candida albicans 9884 assessed as potentiation of fluconazole antifungal activity by measuring FICI incubated for 48 hrs in presence of fluconazole by checkerboard microdilution assay; format: functional
How it was run: (§3)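 Checkerboard broth microdilution per CLSI M27-A3 (modified), clinical Candida isolates. 48 h at 35 °C; OD630 read with background subtracted. MIC80 = 80% growth inhibition; FICI ≤0.5 synergy, >4 antagonism.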

[11] = test system: Candida albicans; experiment: Synergistic antifungal activity against azole-resistant Candida albicans assessed as potentiation of VRC antifungal activity by measuring VRC incubated for 48 hrs in presence of fluconazole by checkerboard microdilution assay; format: functional
[12] = test system: Candida albicans; experiment: Down regulation of CDR1 mRNA expression in Candida albicans 0304103 at 32 ug/ml incubated for 24 hrs in presence of 32 ug/ml fluconazole by RT-PCR analysis; format: functional; settings: dose 32.0 µg/ml; how it was run: as §2
[13] = Toxicity in HUVEC; format: cell-based; settings: human, HUVEC cells
[14] = test system: Candida albicans; experiment: Synergistic antifungal activity against Candida albicans 4108 assessed as potentiation of fluconazole antifungal activity by measuring FICI incubated for 48 hrs in presence of fluconazole by checkerboard microdilution assay; format: functional
[15] = test system: Pichia kudriavzevii; experiment: Synergistic antifungal activity against Candida krusei 10153 assessed as potentiation of fluconazole antifungal activity by measuring FICI incubated for 48 hrs in presence of fluconazole by checkerboard microdilution assay; format: functional; how it was run: as §3
[16] = Toxicity in HUVEC in presence of fluconazole; format: cell-based; settings: human, HUVEC cells
[17] = test system: Candida albicans; experiment: Antifungal activity against Candida albicans 0304103 infected in ICR mouse model of candidiasis assessed as reduction in kidney fungal burden at 10 mg/kg, ip dosed 24 hrs post infection and measured after 5 days; format: functional, organism-based; settings: time 5.0 day
[18] = test system: Pichia kudriavzevii; experiment: Synergistic antifungal activity against Candida krusei 10153 incubated for 48 hrs in presence of fluconazole by microdilution assay; format: functional; how it was run: as §1
[19] = test system: Candida albicans; experiment: Synergistic antifungal activity against Candida albicans 10061 incubated for 48 hrs in presence of fluconazole by microdilution assay; format: functional; how it was run: as §1
[20] = test system: Candida albicans; experiment: Synergistic antifungal activity against Candida albicans 9884 incubated for 48 hrs in presence of fluconazole by microdilution assay; format: functional; how it was run: as §1
[21] = test system: Candida albicans; experiment: Synergistic antifungal activity against Candida albicans 9884 assessed as fluconazole MIC incubated for 48 hrs in presence of fluconazole by microdilution assay (reference value: fluconazole alone MIC = >[…] ug/ml); format: functional
[22] = test system: Candida albicans; experiment: Synergistic antifungal activity against Candida albicans 0304103 assessed as potentiation of fluconazole antifungal activity by measuring FICI incubated for 48 hrs in presence of fluconazole by checkerboard microdilution assay; format: functional; how it was run: as §1
[23] = test system: Cryptococcus neoformans; experiment: Synergistic antifungal activity against Cryptococcus neoformans assessed as potentiation of VRC antifungal activity by measuring VRC incubated for 48 hrs in presence of fluconazole by checkerboard microdilution assay; format: functional, organism-based
[24] = test system: Candida albicans; experiment: Antifungal activity against Candida albicans 0304103 at 32 ug/ml incubated for 48 hrs by microdilution assay; format: functional, organism-based; settings: dose 32.0 µg/ml
[25] = test system: Candida albicans; experiment: microbe, parasite or virus in culture; format: functional, 0304103; settings: Candida albicans, 0304103; time 48 hrs; read-out: MIC80
[26] = test system: Candida albicans; experiment: Synergistic fungicidal activity against Candida albicans 0304103 assessed as potentiation of fluconazole antifungal activity at 32 ug/ml incubated for 48 hrs in presence of 64 ug/ml fluconazole by checkerboard microdilution assay; format: functional, organism-based; settings: dose 32.0 µg/ml
[27] = test system: Candida albicans; experiment: Synergistic antifungal activity against Candida albicans 9172 assessed as potentiation of fluconazole antifungal activity by measuring FICI incubated for 48 hrs in presence of fluconazole by checkerboard microdilution assay; format: functional; how it was run: as §3
[28] = test system: Cryptococcus neoformans; experiment: Synergistic antifungal activity against Cryptococcus neoformans assessed as potentiation of ITC antifungal activity by measuring ITC incubated for 48 hrs in presence of fluconazole by checkerboard microdilution assay; format: functional, organism-based
[29] = test system: Candida albicans; experiment: Antifungal activity against Candida albicans 0304103 infected in ICR mouse model of candidiasis assessed as reduction in kidney fungal burden at 10 mg/kg, ip dosed 24 hrs post infection and co-treated with 1 mg/kg, ip fluconazole and measured after 5 days; format: functional, organism-based; settings: time 5.0 day
[30] = test system: Candida albicans; experiment: Antifungal activity against Candida albicans 0304103 infected in ICR mouse model of candidiasis assessed as reduction in fungal invasion by measuring clusters of fungal infiltration in renal pelvis at 10 mg/kg, ip dosed 24 hrs post infection and measured after 5 days by H and E staining based microscopical analysis; format: functional, organism-based; settings: time 5.0 day
How it was run: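 Two ICR mice per group, infected and treated as in the kidney burden model (IV 5 × 10⁵ C. albicans 0304103; IP compound 10 mg/kg, fluconazole 1 mg/kg, or combination, 5 days). Kidneys fixed in 4% paraformaldehyde, paraffin-embedded, 4 μm sections, H&E stained, examined at 40× and 200×.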

Chain of Histone deacetylase 1 (Q13547 whole entry): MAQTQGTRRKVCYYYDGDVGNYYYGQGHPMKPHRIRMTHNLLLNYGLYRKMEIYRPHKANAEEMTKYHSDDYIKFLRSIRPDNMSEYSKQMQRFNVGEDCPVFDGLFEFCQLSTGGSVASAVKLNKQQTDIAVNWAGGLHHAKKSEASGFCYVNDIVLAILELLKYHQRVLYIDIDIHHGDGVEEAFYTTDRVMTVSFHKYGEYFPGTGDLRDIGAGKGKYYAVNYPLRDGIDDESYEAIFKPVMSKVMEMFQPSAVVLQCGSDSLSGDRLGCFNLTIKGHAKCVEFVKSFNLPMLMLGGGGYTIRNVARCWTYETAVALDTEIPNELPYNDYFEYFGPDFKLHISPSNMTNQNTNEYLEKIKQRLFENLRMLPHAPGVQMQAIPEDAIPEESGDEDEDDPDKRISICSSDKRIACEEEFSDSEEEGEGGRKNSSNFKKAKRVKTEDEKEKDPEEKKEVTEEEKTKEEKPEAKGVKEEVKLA

O=C(Cc1ccc(OCCCn2c3c(c4cccc(Cl)c42)CCNC3)cc1)NO
Activity [1]: Active | Activity [2]: Active | Activity [3]: inactive | MIC80 [4]: 64 µg/mL (≈ 155 µM) | IC50 [5]: 11.5 µM | IC50 [6]: 2.23 µM | MIC80 [7]: 64 µg/mL (≈ 155 µM) | Activity [8]: Active | Activity [9]: Active | fractional inhibitory concentration index (FICI) [10]: 0.039 | fractional inhibitory concentration index (FICI) [11]: 0.035 | Activity [12]: Active | IC50 [13]: 9.64 µM | fractional inhibitory concentration index (FICI) [14]: 0.035 | fractional inhibitory concentration index (FICI) [15]: 0.25 | IC50 [16]: 12.2 µM | Activity [17]: inactive | MIC80 [18]: 8 µg/mL | MIC80 [19]: 2 µg/mL | MIC80 [20]: 2 µg/mL | MIC80 [21]: 0.5 µg/mL | fractional inhibitory concentration index (FICI) [22]: 0.035 | Activity [23]: inactive | Activity [24]: inactive | MIC80 [25]: 0.25 µg/mL (≈ 0.604 µM) | Activity [26]: Active | fractional inhibitory concentration index (FICI) [27]: 0.039 | Activity [28]: inactive | Activity [29]: Active | Activity [30]: inactive
